Data taken from ChEMBL document CHEMBL3091291, “Synthesis and pharmacological characterization of benzenesulfonamides as dual species inhibitors of human and murine mPGES-1” (Bioorg Med Chem, 2013).
Activity calls are given as the source filed them. No cut-off for these calls is given here.

Assays:
[1] = biological target: T1, Prostaglandin E synthase (Homo sapiens) (UniProt O14684); experiment: Inhibition of mPGES-1 in human HeLa cells using PGH2 as substrate assessed as inhibition of IL-1beta/TNFalpha-stimulated PGE2 production at 10 uM after 24 hrs by LC-MS/MS analysis; format: cell-based
T1 sequence (whole entry): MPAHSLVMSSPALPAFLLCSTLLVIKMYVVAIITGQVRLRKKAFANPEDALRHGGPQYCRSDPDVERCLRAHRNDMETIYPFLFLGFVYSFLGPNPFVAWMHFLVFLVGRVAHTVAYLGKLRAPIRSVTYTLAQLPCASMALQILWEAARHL
Method in brief: (§1)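 HeLa cells (2 × 10⁴ per well) grown 24 h at 37 °C, then given fresh medium with 1 ng/mL IL-1b + 5 ng/mL TNFa (or PBS for unstimulated control) plus compound (1, 10 or 100 µM) or DMSO for 24 h at 37 °C. Supernatant mixed with H₃PO₄, EDTA and deuterated internal standards; PGE₂ measured by SPE and LC–MS/MS.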

[2] = biological target: T2, Prostaglandin G/H synthase 1 (Ovis aries) (UniProt P05979); experiment: Inhibition of ovine COX1 using […] at 10 uM by LC-MS/MS analysis
T2 sequence (whole entry): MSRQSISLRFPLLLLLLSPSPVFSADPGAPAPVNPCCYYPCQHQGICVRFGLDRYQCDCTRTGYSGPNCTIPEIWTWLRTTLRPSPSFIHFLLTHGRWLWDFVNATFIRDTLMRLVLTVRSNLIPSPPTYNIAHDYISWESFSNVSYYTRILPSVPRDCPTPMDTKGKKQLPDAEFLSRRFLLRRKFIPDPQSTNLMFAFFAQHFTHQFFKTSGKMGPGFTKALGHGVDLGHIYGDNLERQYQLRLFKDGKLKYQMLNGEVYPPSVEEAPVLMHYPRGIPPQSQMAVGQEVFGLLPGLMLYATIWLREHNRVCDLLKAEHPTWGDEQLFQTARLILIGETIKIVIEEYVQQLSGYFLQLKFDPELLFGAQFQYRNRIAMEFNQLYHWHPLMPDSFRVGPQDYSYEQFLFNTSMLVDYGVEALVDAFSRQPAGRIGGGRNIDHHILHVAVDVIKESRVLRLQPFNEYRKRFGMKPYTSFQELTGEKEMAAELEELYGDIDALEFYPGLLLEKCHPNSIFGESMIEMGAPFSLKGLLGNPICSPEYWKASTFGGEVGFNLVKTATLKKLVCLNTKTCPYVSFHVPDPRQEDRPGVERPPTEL
Method in brief: (§2)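 Ovine COX-1 and recombinant human COX-2 tested directly with a commercial COX inhibitor screening kit, following the manufacturer's protocol. COX-derived PGH₂ reduced with SnCl₂; the resulting PGE₂, PGD₂ and PGF₂a diluted in MeOH, spiked with deuterated internal standards and quantified by SPE and LC–MS/MS.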

[3] = biological target: T1, Prostaglandin E synthase (Homo sapiens); experiment: Inhibition of mPGES-1 in human HeLa cells using PGH2 as substrate assessed as inhibition of IL-1beta/TNFalpha-stimulated PGE2 production at 100 uM after 24 hrs by LC-MS/MS analysis; format: cell-based; method in brief: as §1
[4] = biological target: T3, Polyunsaturated fatty acid 5-lipoxygenase (Homo sapiens) (UniProt P09917); experiment: Inhibition of calcium ionophore (A23187)-stimulated human 5-LO assessed as reduction of LTB4 production by measuring remaining activity at 100 uM preincubated for 15 mins followed by calcium ionophore (A23187) addition measured after 15 mins by LC-MS/MS analysis
T3 sequence (whole entry): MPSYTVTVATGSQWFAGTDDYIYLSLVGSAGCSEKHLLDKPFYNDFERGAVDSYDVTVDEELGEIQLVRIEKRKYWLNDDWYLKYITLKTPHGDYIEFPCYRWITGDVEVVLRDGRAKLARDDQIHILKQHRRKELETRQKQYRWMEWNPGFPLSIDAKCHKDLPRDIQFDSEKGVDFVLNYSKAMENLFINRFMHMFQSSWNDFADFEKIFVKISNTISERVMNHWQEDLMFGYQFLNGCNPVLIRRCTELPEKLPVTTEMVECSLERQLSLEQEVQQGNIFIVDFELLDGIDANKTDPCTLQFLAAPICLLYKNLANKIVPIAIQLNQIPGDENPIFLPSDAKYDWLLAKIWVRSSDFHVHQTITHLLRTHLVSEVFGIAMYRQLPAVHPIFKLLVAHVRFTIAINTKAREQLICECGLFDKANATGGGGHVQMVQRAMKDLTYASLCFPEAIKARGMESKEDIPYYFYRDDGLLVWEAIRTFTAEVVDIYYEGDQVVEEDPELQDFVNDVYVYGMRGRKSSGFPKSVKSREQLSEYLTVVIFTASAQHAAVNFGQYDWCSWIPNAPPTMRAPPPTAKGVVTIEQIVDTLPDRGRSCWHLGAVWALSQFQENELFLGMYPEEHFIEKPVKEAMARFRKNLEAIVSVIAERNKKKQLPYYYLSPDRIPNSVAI
Method in brief: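 Heparinized human whole blood (500 µL) preincubated with compound 15 min at 37 °C, then stimulated with 20 µM calcium ionophore A23187 in autologous plasma for 15 min at 37 °C. Plasma spiked with deuterated LTB₄ and HETE internal standards, extracted into ethyl acetate, analysed by LC–MS/MS. Inhibition scored when a level fell by 33% or more versus control.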

[5] = biological target: T4, Prostaglandin G/H synthase 2 (Homo sapiens) (UniProt P35354); experiment: Inhibition of recombinant human COX2 using […] at 10 uM by LC-MS/MS analysis; method in brief: as §2
T4 sequence (whole entry): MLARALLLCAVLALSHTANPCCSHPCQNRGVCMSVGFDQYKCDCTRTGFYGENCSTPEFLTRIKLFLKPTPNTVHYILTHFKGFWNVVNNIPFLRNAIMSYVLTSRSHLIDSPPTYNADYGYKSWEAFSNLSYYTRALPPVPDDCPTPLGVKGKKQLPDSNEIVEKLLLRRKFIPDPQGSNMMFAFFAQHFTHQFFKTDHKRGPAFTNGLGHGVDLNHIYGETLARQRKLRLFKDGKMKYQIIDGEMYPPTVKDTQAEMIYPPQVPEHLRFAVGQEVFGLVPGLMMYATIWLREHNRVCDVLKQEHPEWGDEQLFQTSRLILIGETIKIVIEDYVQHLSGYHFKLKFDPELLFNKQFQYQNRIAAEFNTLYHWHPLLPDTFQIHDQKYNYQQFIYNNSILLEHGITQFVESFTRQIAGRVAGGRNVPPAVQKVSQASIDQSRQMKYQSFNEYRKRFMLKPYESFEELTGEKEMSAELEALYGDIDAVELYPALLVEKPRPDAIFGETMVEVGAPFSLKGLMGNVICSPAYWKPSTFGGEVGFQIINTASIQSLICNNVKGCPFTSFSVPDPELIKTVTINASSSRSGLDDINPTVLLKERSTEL

inhibition [1] | inhibition [2] | inhibition [3] | Activity [4] | inhibition [5] | Compound
inactive | < 0% | Active | 110% | < 0% | COc1ccc(CN(Cc2ccccc2)S(=O)(=O)c2ccc(C(=O)O)cc2)cc1
Active | 10.3% | Active | 60.4% | 18.5% | COc1ccc(CN(CC2CCCCC2)S(=O)(=O)c2ccc(C(=O)O)cc2)cc1

Continued, compound first:

Compound | inhibition [1] | inhibition [2] | inhibition [3] | Activity [4] | inhibition [5]
O=C(O)c1ccc(S(=O)(=O)N(Cc2ccccc2)Cc2ccc(Oc3ccccc3)cc2)cc1 | Active | 0.3% | Active | 90.8% | 3.1%
O=C(O)c1ccc(S(=O)(=O)N(Cc2ccccc2)c2ccc(Oc3ccccc3)cc2)cc1 | Active | 12.4% | Active | 140% | < 0%
O=C(O)c1ccc(S(=O)(=O)N(Cc2ccccc2)Cc2ccc(Nc3ccccc3)cc2)cc1 | Active | < 0% | Active | 47% | 12.9%
